Experimental data reported in ChEMBL document CHEMBL3272347, “Adamantanamine derivatives. Antimicrobial activities of certain Mannich bases” (1976).

Assays:
Type in all cases: functional
[1] = test system: Mycolicibacterium smegmatis; experiment: Antimicrobial activity against Mycobacterium smegmatis OU 10049 assessed as zone of inhibition after 48 hrs at 0.5 mg/0.1 ml by agar diffusion method
In short: (§1)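 Mycobacterium disk diffusion on MDTM agar. Each disk (12.7 mm) got 0.1 ml of Me2SO solution, was air-stood 30 min, then was placed four per seeded plate. Plates were incubated at 37° for 48 hr. Zone diameter was measured by caliper to 0.1 mm. Results averaged 2–4 replicate disks and ≥2 independent-day experiments.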

Staphylococcus aureus [2] = experiment: Antimicrobial activity against Staphylococcus aureus ATCC 10001 assessed as zone of inhibition after 24 hrs at 0.1 mg/0.1 ml by agar diffusion method
In short: (§2)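 Bacteria were tested on seeded agar plates with 12.7-mm disks, each loaded with 0.1 ml of compound in Me2SO (stock used directly or Me2SO-diluted). Disks were held 30 min on a wire screen before placement, four per plate. Incubation was 37°, 24 hr. Inhibition zones were measured by caliper to the nearest 0.1 mm. Replicates were 2–4 per dilution over at least two separate days, averaged.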

Mycolicibacterium phlei [3] = experiment: Antimicrobial activity against Mycobacterium phlei ATCC 356 assessed as zone of inhibition after 48 hrs at 0.5 mg/0.1 ml by agar diffusion method; in short: as §1
Escherichia coli [4] = experiment: Antimicrobial activity against Escherichia coli ATCC 10586 assessed as zone of inhibition after 24 hrs at 2 mg/0.1 ml by agar diffusion method; in short: as §2
Pseudomonas aeruginosa = experiment: Antimicrobial activity against Pseudomonas aeruginosa OU 10048 assessed as zone of inhibition after 24 hrs at 4 mg/0.1 ml by agar diffusion method; in short: as §2
Candida albicans [5] = experiment: Antimicrobial activity against Candida albicans CDC MI-023 assessed as zone of inhibition after 24 hrs at 2 mg/0.1 ml by agar diffusion method
In short: (§3)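 Disk agar diffusion on SDA. Compound in Me2SO stock, used neat or diluted in Me2SO, was loaded at 0.1 ml per 12.7-mm disk. Disks stood 30 min on mesh, then went four per seeded plate. Plates ran at 37° for 48 hr (A. niger) or 24 hr (C. albicans). Zones were read by caliper to 0.1 mm. There were 2–4 replicate disks per dilution and ≥2 experiments on separate days with same-day stocks; results were averaged.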

Escherichia coli [6] = experiment: Antimicrobial activity against Escherichia coli ATCC 8739 assessed as zone of inhibition after 24 hrs at 2 mg/0.1 ml by agar diffusion method; in short: as §2
Escherichia coli [7] = experiment: Antimicrobial activity against Escherichia coli ATCC 11303 assessed as zone of inhibition after 24 hrs at 1 mg/0.1 ml by agar diffusion method; in short: as §2
Aspergillus niger [8] = experiment: Antimicrobial activity against Aspergillus niger OU S-23 assessed as zone of inhibition after 48 hrs at 2 mg/0.1 ml by agar diffusion method; in short: as §3
Staphylococcus aureus [9] = experiment: Antimicrobial activity against Staphylococcus aureus ATCC 10014 assessed as zone of inhibition after 24 hrs at 0.1 mg/0.1 ml by agar diffusion method; in short: as §2
Escherichia coli [10] = experiment: Antimicrobial activity against Escherichia coli ATCC 11303 assessed as zone of inhibition after 24 hrs at 0.5 mg/0.1 ml by agar diffusion method; in short: as §2
Staphylococcus aureus [11] = experiment: Antimicrobial activity against Staphylococcus aureus ATCC 10001 assessed as zone of inhibition after 24 hrs at 1 mg/0.1 ml by agar diffusion method; in short: as §2
Staphylococcus aureus [12] = experiment: Antimicrobial activity against Staphylococcus aureus by tube dilution method
In short: (§4)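 MIC was found by tube dilution, with Me2SO as carrier solvent diluted in the tubes. For M. smegmatis, separate determinations were made in MDTM broth and in MDTM agar.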

Staphylococcus aureus [13] = experiment: Antimicrobial activity against Staphylococcus aureus ATCC 10014 assessed as zone of inhibition after 24 hrs at 1 mg/0.1 ml by agar diffusion method; in short: as §2
[14] = test system: Mycolicibacterium smegmatis; experiment: Antimicrobial activity against Mycobacterium smegmatis by tube dilution method; in short: as §4
Aspergillus niger [15] = experiment: Antimicrobial activity against Aspergillus niger OU S-23 assessed as zone of inhibition after 48 hrs at 4 mg/0.1 ml by agar diffusion method; in short: as §3
Escherichia coli [16] = experiment: Antimicrobial activity against Escherichia coli by tube dilution method; in short: as §4
Candida albicans [17] = experiment: Antimicrobial activity against Candida albicans CDC MI-023 assessed as zone of inhibition after 24 hrs at 0.5 mg/0.1 ml by agar diffusion method; in short: as §3
Escherichia coli [18] = experiment: Antimicrobial activity against Escherichia coli ATCC 10586 assessed as zone of inhibition after 24 hrs at 1 mg/0.1 ml by agar diffusion method; in short: as §2
Escherichia coli [19] = experiment: Antimicrobial activity against Escherichia coli ATCC 8739 assessed as zone of inhibition after 24 hrs at 1 mg/0.1 ml by agar diffusion method; in short: as §2
Escherichia coli [20] = experiment: Antimicrobial activity against Escherichia coli ATCC 11303 assessed as zone of inhibition after 24 hrs at 2 mg/0.1 ml by agar diffusion method; in short: as §2
Staphylococcus aureus [21] = experiment: Antimicrobial activity against Staphylococcus aureus ATCC 10014 assessed as zone of inhibition after 24 hrs at 0.5 mg/0.1 ml by agar diffusion method; in short: as §2
[22] = test system: Mycolicibacterium smegmatis; experiment: Antimicrobial activity against Mycobacterium smegmatis OU 10049 assessed as zone of inhibition after 48 hrs at 1 mg/0.1 ml by agar diffusion method; in short: as §1
Candida albicans [23] = experiment: Antimicrobial activity against Candida albicans CDC MI-023 assessed as zone of inhibition after 24 hrs at 4 mg/0.1 ml by agar diffusion method; in short: as §3
Staphylococcus aureus [24] = experiment: Antimicrobial activity against Staphylococcus aureus ATCC 10001 assessed as zone of inhibition after 24 hrs at 0.5 mg/0.1 ml by agar diffusion method; in short: as §2
Mycolicibacterium phlei [25] = experiment: Antimicrobial activity against Mycobacterium phlei ATCC 356 assessed as zone of inhibition after 48 hrs at 0.25 mg/0.1 ml by agar diffusion method; in short: as §1
Candida albicans [26] = experiment: Antimicrobial activity against Candida albicans CDC MI-023 assessed as zone of inhibition after 24 hrs at 0.1 mg/0.1 ml by agar diffusion method; in short: as §3
[27] = test system: Mycolicibacterium smegmatis; experiment: Antimicrobial activity against Mycobacterium smegmatis OU 10049 assessed as zone of inhibition after 48 hrs at 0.25 mg/0.1 ml by agar diffusion method; in short: as §1

| MIC (Staphylococcus aureus [12]) [µg/mL] | MIC [14] [µg/mL] | MIC (Escherichia coli [16]) [µg/mL] | SMILES | inhibition zone (IZ) [1] [mm] | inhibition zone (IZ) (Staphylococcus aureus [2]) [mm] | inhibition zone (IZ) (Mycolicibacterium phlei [3]) [mm] | inhibition zone (IZ) (Escherichia coli [4]) [mm] | inhibition zone (IZ) (Pseudomonas aeruginosa) [mm] | inhibition zone (IZ) (Escherichia coli [6]) [mm] | inhibition zone (IZ) (Staphylococcus aureus [9]) [mm] | inhibition zone (IZ) (Escherichia coli [10]) [mm] | inhibition zone (IZ) (Aspergillus niger [15]) [mm] | inhibition zone (IZ) (Escherichia coli [18]) [mm] | inhibition zone (IZ) (Escherichia coli [19]) [mm] | other results |
| --- | --- | --- | --- | --- | --- | --- | --- | --- | --- | --- | --- | --- | --- | --- | --- |
| – | – | – | Cl.O=C(CCNC12CC3CC(CC(C3)C1)C2)c1cccc([N+](=O)[O-])c1 | 16.6 | 15.4 | 19.1 | 16.8 | 15 | 16.3 | 15.7 | – | – | – | – | inhibition zone (IZ) (Candida albicans [5]): 16.2 mm; inhibition zone (IZ) (Escherichia coli [7]): 15.5 mm; inhibition zone (IZ) (Aspergillus niger [8]): 15 mm |
| 500 | 250 | 1000 | Cl.O=C(CCNC12CC3CC(CC(C3)C1)C2)c1ccc(F)cc1 | 15.3 | – | 17.7 | – | 15 | – | – | 17.6 | 15 | 16.5 | 16.7 | inhibition zone (IZ) (Staphylococcus aureus [11]): 19.1 mm; inhibition zone (IZ) (Staphylococcus aureus [13]): 16.6 mm; inhibition zone (IZ) (Candida albicans [17]): 16.6 mm |
| – | – | – | Cl.O=C(CCNC12CC3CC(CC(C3)C1)C2)c1ccc(O)cc1 | – | – | 16.3 | 16 | 15 | 16 | – | – | 15 | – | – | inhibition zone (IZ) (Escherichia coli [20]): 17.2 mm; inhibition zone (IZ) (Staphylococcus aureus [21]): 15.3 mm; inhibition zone (IZ) [22]: 19 mm; inhibition zone (IZ) (Candida albicans [23]): 15.4 mm; inhibition zone (IZ) (Staphylococcus aureus [24]): 15.6 mm |
| 125 | 125 | 500 | Cl.O=C(CCNC12CC3CC(CC(C3)C1)C2)c1cccc(Br)c1 | – | 18.7 | – | – | 15 | – | 17.5 | 17.5 | 16.8 | 17.4 | 18.2 | inhibition zone (IZ) (Mycolicibacterium phlei [25]): 20 mm; inhibition zone (IZ) (Candida albicans [26]): 15.3 mm; inhibition zone (IZ) [27]: 17.6 mm |
